Values belong to the compound of their own block, whether it stands above or below them. Active and inactive are the calls of the source. The rule behind the calls is not given here.
Key:
[1] = molecular target: T1, Protein cereblon/Apoptosis regulator Bcl-2 (Homo sapiens, UniProt P10415+Q96SW2); experiment: Induction of CRBN-mediated Bcl-2 degradation in human HeLa cells by Western blot analysis; format: cell-based
[2] = molecular target: T2, Protein cereblon/Induced myeloid leukemia cell differentiation protein Mcl-1 (Homo sapiens, UniProt Q07820+Q96SW2); experiment: Induction of CRBN-mediated Mcl-1 degradation in human HeLa cells assessed as relative abundance at 10 uM after 12 hrs by Western blot analysis (reference value: 1); format: cell-based
Target sequence in this assay (Q07820 whole entry, looked up): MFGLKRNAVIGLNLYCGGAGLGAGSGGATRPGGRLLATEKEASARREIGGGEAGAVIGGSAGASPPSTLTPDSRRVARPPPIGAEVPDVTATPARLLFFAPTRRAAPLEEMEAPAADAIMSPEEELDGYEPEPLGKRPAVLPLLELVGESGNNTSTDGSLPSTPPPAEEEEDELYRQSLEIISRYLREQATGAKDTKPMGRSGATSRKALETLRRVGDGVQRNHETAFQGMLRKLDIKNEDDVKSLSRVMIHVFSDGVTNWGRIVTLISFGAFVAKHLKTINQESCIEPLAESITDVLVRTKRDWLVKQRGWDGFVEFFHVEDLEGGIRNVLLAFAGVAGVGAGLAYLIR
Target sequence in this assay (Q96SW2 whole entry, looked up): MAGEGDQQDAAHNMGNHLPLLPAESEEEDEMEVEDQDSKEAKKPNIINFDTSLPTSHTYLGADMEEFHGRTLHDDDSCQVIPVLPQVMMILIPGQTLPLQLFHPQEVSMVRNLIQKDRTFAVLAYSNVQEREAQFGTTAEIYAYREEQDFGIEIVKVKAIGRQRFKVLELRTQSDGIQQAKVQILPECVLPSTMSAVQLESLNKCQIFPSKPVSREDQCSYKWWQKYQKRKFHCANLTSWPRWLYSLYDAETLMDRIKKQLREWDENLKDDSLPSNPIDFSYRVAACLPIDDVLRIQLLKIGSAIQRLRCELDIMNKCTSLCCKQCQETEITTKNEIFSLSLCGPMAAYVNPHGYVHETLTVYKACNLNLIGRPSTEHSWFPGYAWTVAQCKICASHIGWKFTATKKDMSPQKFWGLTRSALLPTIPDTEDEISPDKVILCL

[3] = molecular target: T2, Protein cereblon/Induced myeloid leukemia cell differentiation protein Mcl-1; experiment: Induction of CRBN-mediated Mcl-1 degradation in human HeLa cells assessed as relative abundance at 1 uM after 12 hrs by Western blot analysis (reference value: 1); format: cell-based
Target sequence in this assay (Q07820 whole entry, looked up): as the sequence (Q07820 whole entry, looked up) above
Target sequence in this assay (Q96SW2 whole entry, looked up): as the sequence (Q96SW2 whole entry, looked up) above

[4] = molecular target: T1, Protein cereblon/Apoptosis regulator Bcl-2; experiment: Induction of CRBN-mediated Bcl-2 degradation in human HeLa cells assessed as relative abundance at 10 uM after 12 hrs by Western blot analysis (reference value: 1); format: cell-based
[5] = molecular target: T1, Protein cereblon/Apoptosis regulator Bcl-2; experiment: Induction of CRBN-mediated Bcl-2 degradation in human HeLa cells assessed as relative abundance at 1 uM after 12 hrs by Western blot analysis (reference value: 1); format: cell-based
[6] = molecular target: T1, Protein cereblon/Apoptosis regulator Bcl-2; experiment: Induction of CRBN-mediated Bcl-2 degradation in human HeLa cells assessed as relative abundance at 3 uM after 12 hrs by Western blot analysis (reference value: 1); format: cell-based
[7] = molecular target: T1, Protein cereblon/Apoptosis regulator Bcl-2; experiment: Induction of CRBN-mediated Bcl-2 degradation in human HeLa cells assessed as relative abundance at 0.3 uM after 12 hrs by Western blot analysis (reference value: 1); format: cell-based
[8] = molecular target: T2, Protein cereblon/Induced myeloid leukemia cell differentiation protein Mcl-1; experiment: Induction of CRBN-mediated Mcl-1 degradation in human HeLa cells assessed as relative abundance at 0.1 uM after 12 hrs by Western blot analysis (reference value: 1); format: cell-based
Target sequence in this assay (Q07820 whole entry, looked up): as the sequence (Q07820 whole entry, looked up) above
Target sequence in this assay (Q96SW2 whole entry, looked up): as the sequence (Q96SW2 whole entry, looked up) above

[9] = molecular target: T1, Protein cereblon/Apoptosis regulator Bcl-2; experiment: Induction of CRBN-mediated Bcl-2 degradation in human HeLa cells assessed as relative abundance at 0.1 uM after 12 hrs by Western blot analysis (reference value: 1); format: cell-based
[10] = molecular target: T2, Protein cereblon/Induced myeloid leukemia cell differentiation protein Mcl-1; experiment: Induction of CRBN-mediated Mcl-1 degradation in human HeLa cells assessed as relative abundance at 0.3 uM after 12 hrs by Western blot analysis (reference value: 1); format: cell-based
Target sequence in this assay (Q07820 whole entry, looked up): as the sequence (Q07820 whole entry, looked up) above
Target sequence in this assay (Q96SW2 whole entry, looked up): as the sequence (Q96SW2 whole entry, looked up) above

[11] = molecular target: T2, Protein cereblon/Induced myeloid leukemia cell differentiation protein Mcl-1; experiment: Induction of CRBN-mediated Mcl-1 degradation in human HeLa cells assessed as relative abundance at 3 uM after 12 hrs by Western blot analysis (reference value: 1); format: cell-based
Target sequence in this assay (Q07820 whole entry, looked up): as the sequence (Q07820 whole entry, looked up) above
Target sequence in this assay (Q96SW2 whole entry, looked up): as the sequence (Q96SW2 whole entry, looked up) above

[12] = molecular target: T2, Protein cereblon/Induced myeloid leukemia cell differentiation protein Mcl-1; experiment: Induction of CRBN-mediated Mcl-1 degradation in human HeLa cells assessed as relative abundance at 10 uM measured at 2 hrs by Western blot analysis (reference value: 1); format: cell-based
Outline: (§1)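 HeLa cells in DMEM with 10% FBS, exposed to 10 µM compound over a 0–24 h time course. Mcl-1 and Bcl-2 detected by immunoblot (NP-40 lysis, BCA-equalized SDS-PAGE, PVDF, ECL) and quantified relative to DMSO control; mean ± s.d., n=3 independent samples.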
Target sequence in this assay (Q07820 whole entry, looked up): as the sequence (Q07820 whole entry, looked up) above
Target sequence in this assay (Q96SW2 whole entry, looked up): as the sequence (Q96SW2 whole entry, looked up) above

[13] = molecular target: T2, Protein cereblon/Induced myeloid leukemia cell differentiation protein Mcl-1; experiment: Induction of CRBN-mediated Mcl-1 degradation in human HeLa cells assessed as relative abundance at 10 uM measured at 4 hrs by Western blot analysis (reference value: 1); format: cell-based; outline: as §1
[14] = molecular target: T2, Protein cereblon/Induced myeloid leukemia cell differentiation protein Mcl-1; experiment: Induction of CRBN-mediated Mcl-1 degradation in human HeLa cells assessed as relative abundance at 10 uM measured at 8 hrs by Western blot analysis (reference value: 1); format: cell-based; outline: as §1
[15] = molecular target: T1, Protein cereblon/Apoptosis regulator Bcl-2; experiment: Induction of CRBN-mediated Bcl-2 degradation in human HeLa cells assessed as relative abundance at 10 uM measured at 20 hrs by Western blot analysis (reference value: 1); format: cell-based; outline: as §1
[16] = molecular target: T2, Protein cereblon/Induced myeloid leukemia cell differentiation protein Mcl-1; experiment: Induction of CRBN-mediated Mcl-1 degradation in human HeLa cells assessed as relative abundance at 10 uM measured at 16 hrs by Western blot analysis (reference value: 1); format: cell-based; outline: as §1
[17] = molecular target: T2, Protein cereblon/Induced myeloid leukemia cell differentiation protein Mcl-1; experiment: Induction of CRBN-mediated Mcl-1 degradation in human HeLa cells assessed as relative abundance at 10 uM measured at 20 hrs by Western blot analysis (reference value: 1); format: cell-based; outline: as §1
[18] = molecular target: T2, Protein cereblon/Induced myeloid leukemia cell differentiation protein Mcl-1; experiment: Induction of CRBN-mediated Mcl-1 degradation in human HeLa cells assessed as relative abundance at 10 uM measured at 24 hrs by Western blot analysis (reference value: 1); format: cell-based; outline: as §1
[19] = molecular target: T1, Protein cereblon/Apoptosis regulator Bcl-2; experiment: Induction of CRBN-mediated Bcl-2 degradation in human HeLa cells assessed as relative abundance at 10 uM measured at 2 hrs by Western blot analysis (reference value: 1); format: cell-based; outline: as §1
[20] = molecular target: T1, Protein cereblon/Apoptosis regulator Bcl-2; experiment: Induction of CRBN-mediated Bcl-2 degradation in human HeLa cells assessed as relative abundance at 10 uM measured at 4 hrs by Western blot analysis (reference value: 1); format: cell-based; outline: as §1
[21] = molecular target: T1, Protein cereblon/Apoptosis regulator Bcl-2; experiment: Induction of CRBN-mediated Bcl-2 degradation in human HeLa cells assessed as relative abundance at 10 uM measured at 8 hrs by Western blot analysis (reference value: 1); format: cell-based; outline: as §1
[22] = molecular target: T1, Protein cereblon/Apoptosis regulator Bcl-2; experiment: Induction of CRBN-mediated Bcl-2 degradation in human HeLa cells assessed as relative abundance at 10 uM measured at 16 hrs by Western blot analysis (reference value: 1); format: cell-based; outline: as §1
[23] = molecular target: T1, Protein cereblon/Apoptosis regulator Bcl-2; experiment: Induction of CRBN-mediated Bcl-2 degradation in human HeLa cells assessed as relative abundance at 10 uM measured at 24 hrs by Western blot analysis (reference value: 1); format: cell-based; outline: as §1
[24] = molecular target: T2, Protein cereblon/Induced myeloid leukemia cell differentiation protein Mcl-1; experiment: Induction of CRBN-mediated Mcl-1 degradation in human HeLa cells at 10 uM measured at 24 hrs by Western blot analysis relative to control; format: cell-based; outline: as §1
[25] = molecular target: T2, Protein cereblon/Induced myeloid leukemia cell differentiation protein Mcl-1; experiment: Induction of CRBN-mediated Mcl-1 degradation in human HeLa cells assessed as Mcl-1 removal activity measured at 12 hrs by Western blot analysis; format: cell-based
Target sequence in this assay (Q07820 whole entry): as the sequence (Q07820 whole entry, looked up) above
Target sequence in this assay (Q96SW2 whole entry): as the sequence (Q96SW2 whole entry, looked up) above

[26] = molecular target: T2, Protein cereblon/Induced myeloid leukemia cell differentiation protein Mcl-1; experiment: Induction of CRBN-mediated Mcl-1 degradation in human K562 cells incubated for 12 hrs by Western blot analysis; format: cell-based
Outline: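 K562 cells kept in RPMI1640 with 10% FBS at 37 °C, 5% CO2. After compound treatment, cells lysed in NP-40 buffer with protease inhibitors. Equal protein run on SDS-PAGE, then immunoblotted; protein levels quantified from the blots.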

[27] = molecular target: T2, Protein cereblon/Induced myeloid leukemia cell differentiation protein Mcl-1; experiment: Induction of CRBN-mediated Mcl-1 degradation in human HeLa cells by Western blot analysis; format: cell-based
Outline: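 HeLa cells (DMEM, 10% FBS, 37 °C, 5% CO2) treated 12 h with compound (10 µM, or 0–10 µM gradient; time course 0–24 h at 10 µM). Lysis in NP-40 buffer with protease inhibitors, equal protein loaded for SDS-PAGE and immunoblotting. Bands quantified relative to DMSO control. n=3 independent samples.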

NCI-H23 = experiment: Cytotoxicity against human H23 cells incubated for 24 hrs by CCK8 assay; format: functional, cell-based
Outline: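 H23 cells seeded at 4 × 10^4 per mL in RPMI with 10% FBS, L-glutamine and pen/strep. Treated 24 h at various concentrations or with DMSO vehicle (0.05%). Viability read by CCK8 and normalized against cell-free background and untreated cultures; mean ± s.e.m., n=3.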

T1 sequence (P10415 whole entry, looked up): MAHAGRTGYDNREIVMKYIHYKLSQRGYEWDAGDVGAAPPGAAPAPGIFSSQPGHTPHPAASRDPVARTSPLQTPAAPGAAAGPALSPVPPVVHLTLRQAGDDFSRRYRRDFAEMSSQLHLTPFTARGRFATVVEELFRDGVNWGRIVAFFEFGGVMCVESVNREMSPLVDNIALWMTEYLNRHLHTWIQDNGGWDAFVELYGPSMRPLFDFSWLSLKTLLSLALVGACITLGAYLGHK
T1 sequence (Q96SW2 whole entry, looked up): as the sequence (Q96SW2 whole entry, looked up) above

- Activity [1]: inactive
Compound: CN1C(=O)CCC(N2C(=O)c3cccc(NCCOCCOCCNC(=O)CCCCC(=O)NCCN4C(=O)c5cccc6c(Sc7ccc(Br)cc7)ccc(c56)C4=O)c3C2=O)C1=O (stereo not drawn)

- fold change (FC) [2]: 0.6
- fold change (FC) [3]: 1.1
- fold change (FC) [4]: 1.1
- fold change (FC) [5]: 1.3
- fold change (FC) [6]: 1
- fold change (FC) [7]: 1.3
- fold change (FC) [8]: 1
- fold change (FC) [9]: 1.2
- fold change (FC) [10]: 1.1
- fold change (FC) [11]: 0.8
- fold change (FC) [12]: 1
- fold change (FC) [13]: 1
- fold change (FC) [14]: 0.9
- fold change (FC) [15]: 1.1
- fold change (FC) [16]: 0.5
- fold change (FC) [17]: 0.3
- fold change (FC) [18]: 0.2
- fold change (FC) [19]: 1.1
- fold change (FC) [20]: 1.2
- fold change (FC) [21]: 1.3
- fold change (FC) [22]: 1
- fold change (FC) [23]: 1.1
- Activity [24]: 80%
- DC50 [25]: 3.6 µM
- Activity [26]: Active
Compound: N#CC1=C(NCCC(=O)O)c2ccc(Sc3ccc(Br)cc3)c3cccc(c23)C1=O

- Activity [27]: inactive
Compound: CN1C(=O)CCC(N2C(=O)c3cccc(NCCCCCCNC(=O)CCCCC(=O)NCCN4C(=O)c5cccc6c(Sc7ccc(Br)cc7)ccc(c56)C4=O)c3C2=O)C1=O (stereo not drawn)
- Activity (NCI-H23): Active

Source: ChEMBL document CHEMBL4321796, “Proteolysis Targeting Chimeras for the Selective Degradation of Mcl-1/Bcl-2 Derived from Nonselective Target Binding Ligands” (J Med Chem, 2019)
